Columns and labels:
[1] = biological target: 53BP1 tandem tudor domain (Homo sapiens, UniProt Q12888); assay: Isothermal titration calorimetry; type: binding; conditions: ITC
Caco-2 cell = assay: Bi-directional Caco-2 cell permeability assay; type: in vitro ADME
U2OS cells = assay: 53BP1 and γH2AX foci formation after ionizing radiation; type: cell-based
[2] = CellTiter-Glo luminescent cell-viability assay; type: cell-based
tudor domain of 53BP1 = tudor domain of 53BP1 (Homo sapiens, UniProt Q12888); assay: 1H-15N HSQC NMR of 53BP1 tudor domain; type: binding; conditions: 10-fold molar excess of ligand
endogenous 53BP1 = endogenous 53BP1 (Homo sapiens, UniProt Q12888); assay: Chromatin release assay in HEK293 cell lysates; type: biochemical; conditions: 2 hours at room temperature
Procedure, shortened: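 HEK293 cells were lysed in EBC-1 (Tris pH 7.5, 100 mM NaCl, 0.5% NP-40, 1 mM EDTA). Washed nuclei were held 30 min in EBC-2 (Tris pH 7.5, 300 mM NaCl, 5 mM CaCl2), and the insoluble chromatin was pelleted and resuspended in EBC-2. Chromatin was exposed to test compound 2 h at RT. The supernatant (soluble) and the sonicated pellet (chromatin-bound) were western blotted for 53BP1, with histone H3 as loading control.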

53BP1 = 53BP1 (Homo sapiens, UniProt Q12888); assay: AlphaScreen Kme reader panel: 53BP1; type: binding
Procedure, shortened: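 Compound serially diluted 3-fold over 10 points in DMSO, top final 100 µM, and preincubated 30 min at RT with His-tagged reader protein–peptide mix in 20 mM Tris pH 8.0, 25 mM NaCl, 2 mM DTT, 0.05% Tween-20. Streptavidin donor/nickel-chelate acceptor bead mix (45 µg/mL) then added for 30 min, dark, RT, and AlphaScreen signal read. The same format was used across the Kme reader panel. IC50 is the mean of ≥3 values ± SD.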

[3] = biological target: GFP fusion protein containing the 53BP1 tudor domains (Homo sapiens, UniProt Q12888); assay: Fluorescence recovery after photobleaching; type: cell-based; conditions: FRAP before or after ionizing radiation (10 Gy)
Naive IgM+ B cells = assay: Class switch recombination; type: cell-based, mouse; conditions: 300 µM
53BP1 D1521A mutant = 53BP1 D1521A mutant (Homo sapiens, UniProt Q12888, D1521A); assay: ITC with active site mutant; type: binding; conditions: Kme pocket mutant, listed as UNC2170
53BP1 D1521A mutant, sequence (Q12888 1484-1603 D1521A limits assumed): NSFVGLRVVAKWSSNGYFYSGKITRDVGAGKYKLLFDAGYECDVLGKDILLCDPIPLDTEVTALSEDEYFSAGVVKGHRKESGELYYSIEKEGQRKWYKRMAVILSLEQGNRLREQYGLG

53BP1, sequence (Q12888 1484-1603 limits assumed): as the sequence (Q12888 1484-1603 D1521A limits assumed) above, with A38D counted along it
GFP fusion protein containing the 53BP1 tudor domains, sequence (Q12888 1484-1603 limits assumed): as the sequence (Q12888 1484-1603 D1521A limits assumed) above, with A38D counted along it
tudor domain of 53BP1, sequence (Q12888 1484-1603 limits assumed): as the sequence (Q12888 1484-1603 D1521A limits assumed) above, with A38D counted along it
53BP1 tandem tudor domain, sequence (Q12888 1484-1603 limits assumed): as the sequence (Q12888 1484-1603 D1521A limits assumed) above, with A38D counted along it
endogenous 53BP1, sequence (Q12888 whole entry): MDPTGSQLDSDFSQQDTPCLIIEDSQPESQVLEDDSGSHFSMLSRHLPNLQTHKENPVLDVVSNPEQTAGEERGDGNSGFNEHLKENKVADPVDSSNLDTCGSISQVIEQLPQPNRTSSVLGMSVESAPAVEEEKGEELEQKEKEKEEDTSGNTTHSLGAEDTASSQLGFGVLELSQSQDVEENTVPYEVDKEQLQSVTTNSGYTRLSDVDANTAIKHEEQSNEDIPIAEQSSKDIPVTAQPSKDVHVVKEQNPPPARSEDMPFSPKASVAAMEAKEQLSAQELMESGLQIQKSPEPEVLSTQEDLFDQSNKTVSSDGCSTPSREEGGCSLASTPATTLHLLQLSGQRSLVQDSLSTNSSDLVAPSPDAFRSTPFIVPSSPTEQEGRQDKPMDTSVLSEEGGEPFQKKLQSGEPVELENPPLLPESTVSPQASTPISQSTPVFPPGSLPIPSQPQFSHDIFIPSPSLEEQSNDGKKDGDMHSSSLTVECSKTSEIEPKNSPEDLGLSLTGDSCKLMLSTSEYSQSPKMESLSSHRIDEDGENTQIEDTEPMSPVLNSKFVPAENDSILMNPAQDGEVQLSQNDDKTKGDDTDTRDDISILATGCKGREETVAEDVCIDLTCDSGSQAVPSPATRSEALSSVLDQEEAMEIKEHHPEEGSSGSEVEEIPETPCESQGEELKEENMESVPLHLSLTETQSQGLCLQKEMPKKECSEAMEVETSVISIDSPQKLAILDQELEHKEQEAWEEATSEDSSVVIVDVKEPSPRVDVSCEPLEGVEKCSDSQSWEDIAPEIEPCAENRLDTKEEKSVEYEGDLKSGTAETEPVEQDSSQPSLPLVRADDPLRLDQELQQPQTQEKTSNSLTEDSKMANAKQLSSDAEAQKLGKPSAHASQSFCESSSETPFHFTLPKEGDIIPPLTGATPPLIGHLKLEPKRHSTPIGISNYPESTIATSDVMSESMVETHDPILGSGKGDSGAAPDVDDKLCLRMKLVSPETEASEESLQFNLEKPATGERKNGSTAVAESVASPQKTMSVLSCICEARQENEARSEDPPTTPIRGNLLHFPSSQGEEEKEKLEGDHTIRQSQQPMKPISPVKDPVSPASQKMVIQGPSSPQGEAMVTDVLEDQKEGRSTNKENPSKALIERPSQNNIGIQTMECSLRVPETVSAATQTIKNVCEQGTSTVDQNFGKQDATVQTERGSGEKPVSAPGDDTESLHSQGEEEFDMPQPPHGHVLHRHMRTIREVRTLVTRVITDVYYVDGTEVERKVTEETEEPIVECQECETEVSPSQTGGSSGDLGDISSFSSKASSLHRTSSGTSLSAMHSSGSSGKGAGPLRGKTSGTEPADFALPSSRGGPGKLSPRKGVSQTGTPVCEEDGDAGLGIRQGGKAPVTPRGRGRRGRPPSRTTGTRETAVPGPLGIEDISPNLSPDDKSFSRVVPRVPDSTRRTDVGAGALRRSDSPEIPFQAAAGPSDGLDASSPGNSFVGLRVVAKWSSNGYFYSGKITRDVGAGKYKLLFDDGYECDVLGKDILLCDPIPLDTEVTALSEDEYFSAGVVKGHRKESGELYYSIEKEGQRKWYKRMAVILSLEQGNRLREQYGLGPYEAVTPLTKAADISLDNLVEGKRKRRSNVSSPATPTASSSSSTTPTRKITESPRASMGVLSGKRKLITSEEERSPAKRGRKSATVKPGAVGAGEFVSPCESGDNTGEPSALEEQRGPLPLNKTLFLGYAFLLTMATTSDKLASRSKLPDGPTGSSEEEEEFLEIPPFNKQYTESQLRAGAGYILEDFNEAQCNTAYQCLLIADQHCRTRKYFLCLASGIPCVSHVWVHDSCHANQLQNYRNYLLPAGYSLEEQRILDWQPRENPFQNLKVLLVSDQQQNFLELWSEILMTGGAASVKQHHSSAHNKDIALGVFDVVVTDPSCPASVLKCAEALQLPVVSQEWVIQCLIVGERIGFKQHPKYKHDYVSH

Row | SMILES | Kd against the 53BP1 tandem tudor domain [1] | cell permeability (Caco-2 cell) | γH2AX foci (U2OS cells; after compound treatment) | extent of endogenous 53BP1 foci formed following irradiation (U2OS cells; pretreatment 1 hour, 100 – 300 µM, 5 Gy) | concentration at which cell toxicity begins to take effect [2] | changes in chemical shifts of 53BP1 tudor domain (tudor domain of 53BP1) | lowest concentration at which partial release of 53BP1 was detected (endogenous 53BP1) | ligand efficiency (53BP1) | lipophilic ligand efficiency (53BP1) | selectivity for 53BP1 as compared to other Kme binding proteins tested (53BP1; versus nine other Kme reader proteins, AlphaScreen) | apparent residence time of GFP-53BP1 tudor fusion protein [3] | cell viability of B cells undergoing CSR (Naive IgM+ B cells) | binding to 53BP1 D1521A mutant (53BP1 D1521A mutant)
1 | CN(CCCNC(=O)c1cccc(Br)c1)C(C)(C)C [Compound 4] | no measurable affinity | – | – | – | – | – | – | – | – | – | – | – | –
2 | CC(C)(C)NCCCNC(=O)c1cccc(Br)c1 [Compound 1] | – | highly cell permeant | no changes were observed | did not significantly decrease | > 10000 µM | Extensive changes in chemical shifts were observed | 10 µM | 0.35 | 1.5 | at least 17 fold | did not affect | reduction in cell viability | abrogated

Source: publication PMC4402254 (ACS chemical biology, 2015)
